In ChEMBL document CHEMBL3627693, “Novel aminotetrazole derivatives as selective STAT3 non-peptide inhibitors” (Eur J Med Chem, 2015):
Calls of active or inactive are those of the source. The calls are words filed in the database; no cut-off is given here.

Legend:
[1] = target: T1, Signal transducer and activator of transcription 3 (Homo sapiens, UniProt P40763); assay: Inhibition of STAT3 (unknown origin) expressed in Oncostatin M induced human HeLa cells at 50 uM incubated for 1 hr by luciferase reporter gene assay; type: cell-based
T1 sequence (P40763 whole entry): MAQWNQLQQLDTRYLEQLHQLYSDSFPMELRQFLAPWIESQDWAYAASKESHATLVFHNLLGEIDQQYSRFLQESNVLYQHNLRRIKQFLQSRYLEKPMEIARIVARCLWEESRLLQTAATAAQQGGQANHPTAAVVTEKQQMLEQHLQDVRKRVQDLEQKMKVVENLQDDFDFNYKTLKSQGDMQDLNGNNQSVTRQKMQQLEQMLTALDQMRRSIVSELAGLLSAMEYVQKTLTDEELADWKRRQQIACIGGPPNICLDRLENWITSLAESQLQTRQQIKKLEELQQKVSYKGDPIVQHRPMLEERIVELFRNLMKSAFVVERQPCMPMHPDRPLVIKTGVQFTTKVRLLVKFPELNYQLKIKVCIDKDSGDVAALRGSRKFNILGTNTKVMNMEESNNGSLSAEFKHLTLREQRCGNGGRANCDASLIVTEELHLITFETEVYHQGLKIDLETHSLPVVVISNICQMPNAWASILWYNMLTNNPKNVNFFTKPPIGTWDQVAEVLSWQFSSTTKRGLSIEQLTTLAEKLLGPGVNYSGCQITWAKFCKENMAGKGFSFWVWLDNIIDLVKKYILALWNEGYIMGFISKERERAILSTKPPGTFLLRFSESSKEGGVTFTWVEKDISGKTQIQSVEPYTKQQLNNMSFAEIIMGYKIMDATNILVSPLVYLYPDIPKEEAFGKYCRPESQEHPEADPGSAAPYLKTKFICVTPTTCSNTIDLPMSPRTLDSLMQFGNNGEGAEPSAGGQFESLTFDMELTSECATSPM

HeLa = assay: Cytotoxicity against human HeLa cells at 50 uM; type: cell-based
[2] = target: T1, Signal transducer and activator of transcription 3; settings: HeLa, 100 uM
B9 = assay: Cytotoxicity against mouse B9 cells assessed as decrease in cell proliferation at 50 uM after 72 hrs by MTT assay; type: functional, cell-based
[3] = target: T1, Signal transducer and activator of transcription 3; assay: Displacement of fluorescent peptide 5-FAM-G(pTyr)LPQTV-CONH2 from GST-tagged full-length human STAT3 preincubated for 60 mins followed by fluorescent peptide addition measured after 30 mins by fluorescence polarization assay
Procedure, shortened: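 Full-length GST-STAT3 (100 nM) preincubated 60 min at room temperature with compound at various concentrations or vehicle, in 50 mM NaCl, 10 mM Hepes pH 7.5, 1 mM EDTA, 0.01% Triton X-100, 2 mM DTT. Labelled peptide then added to 10 nM final, 30 min room temperature. FP read with excitation 480, emission 535 (P and S pol).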

[4] = target: T1, Signal transducer and activator of transcription 3; assay: Inhibition of STAT3 (unknown origin) expressed in Oncostatin M induced human HeLa cells incubated for 1 hr by luciferase reporter gene assay
[5] = target: T1, Signal transducer and activator of transcription 3; settings: HeLa, 100 uM; remark: listed apart in the source
CD4-positive T cell [6] = assay: Induction of polarization of C57BL/6 mouse spleen naive CD4+ lymphocytes into Th1 lymphocytes assessed as decrease in Tbet transcription; type: functional, tissue-based
[7] = target: T2, Signal transducer and activator of transcription 1-alpha/beta (Homo sapiens) (UniProt P42224); assay: Inhibition of STAT1 (unknown origin) expressed in IFN-gamma induced human HeLa cells at 50 uM incubated for 1 hr by luciferase reporter gene assay; type: cell-based
T2 sequence (whole entry): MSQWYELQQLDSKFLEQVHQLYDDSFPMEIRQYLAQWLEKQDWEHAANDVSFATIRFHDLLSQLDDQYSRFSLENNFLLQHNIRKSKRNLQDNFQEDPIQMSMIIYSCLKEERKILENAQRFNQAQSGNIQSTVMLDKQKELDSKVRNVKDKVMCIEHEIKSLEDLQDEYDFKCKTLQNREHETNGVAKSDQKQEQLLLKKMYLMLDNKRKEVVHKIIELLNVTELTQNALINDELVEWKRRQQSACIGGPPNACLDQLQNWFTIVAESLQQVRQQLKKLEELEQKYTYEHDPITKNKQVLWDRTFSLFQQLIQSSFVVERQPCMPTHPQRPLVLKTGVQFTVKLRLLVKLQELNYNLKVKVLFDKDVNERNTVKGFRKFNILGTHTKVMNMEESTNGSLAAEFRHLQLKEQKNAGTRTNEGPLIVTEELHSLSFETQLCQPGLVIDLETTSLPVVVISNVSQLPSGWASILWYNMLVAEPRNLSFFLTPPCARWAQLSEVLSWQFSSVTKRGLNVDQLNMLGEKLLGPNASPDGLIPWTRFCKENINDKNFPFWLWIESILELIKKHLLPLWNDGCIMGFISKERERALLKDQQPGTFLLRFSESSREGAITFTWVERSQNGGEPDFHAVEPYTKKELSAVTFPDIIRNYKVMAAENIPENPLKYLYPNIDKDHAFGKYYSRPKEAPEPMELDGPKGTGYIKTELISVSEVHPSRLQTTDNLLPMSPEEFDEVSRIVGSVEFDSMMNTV

CD4-positive T cell [8] = assay: Induction of polarization of C57BL/6 mouse spleen naive CD4+ lymphocytes into Th17 lymphocytes assessed as decrease in FoxP3 transcription at 50 uM; type: functional, tissue-based
PBL = assay: Induction IFN-gamma production in human PBL cells co-cultured with HT29 cells at 50 uM after 24 hrs by ELISA; type: functional, cell-based
MDA-MB-231 [9] = assay: Cytotoxicity against human MDA-MB-231 cells assessed as decrease in cell proliferation after 72 hrs by MTT assay; type: functional, cell-based
[10] = target: T2, Signal transducer and activator of transcription 1-alpha/beta (Homo sapiens); assay: Displacement of fluorescent peptide 5-FAM-G(pTyr)YIKTE- CONH2 from GST-tagged human STAT1b preincubated for 60 mins followed by fluorescent peptide addition measured after 30 mins by fluorescence polarization assay
Procedure, shortened: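 GST-tagged human STAT1b preincubated 60 min at room temperature with compound at various concentrations or vehicle in 50 mM NaCl, 10 mM Hepes pH 7.5, 1 mM EDTA, 0.01% Triton X-100, 2 mM DTT. Labelled peptide added to 10 nM final, 30 min room temperature. Fluorescence polarization read with excitation 480, emission 535.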

CD4-positive T cell [11] = assay: Induction of polarization of C57BL/6 mouse spleen naive CD4+ lymphocytes into Treg lymphocytes assessed as decrease in FoxP3 transcription at 50 uM; type: functional, tissue-based
CD4-positive T cell [12] = assay: Induction of polarization of C57BL/6 mouse spleen naive CD4+ lymphocytes into Treg lymphocytes assessed as decrease in ROR-gamma-t transcription at 50 uM; type: functional, tissue-based
MDA-MB-231 [13] = assay: Cytotoxicity against human MDA-MB-231 cells transfected with STAT3C assessed as decrease in cell proliferation after 72 hrs by MTT assay; type: functional, cell-based
CD4-positive T cell [14] = assay: Induction of polarization of C57BL/6 mouse spleen naive CD4+ lymphocytes into Th17 lymphocytes assessed as decrease in ROR-gamma-t transcription at 50 uM; type: functional, tissue-based

inhibition [1] | inhibition [2] | Activity [3] | IC50 [4] | inhibition [5] | inhibition [7] | Activity [10] | SMILES | Activity (HeLa) | Activity (B9) | Activity (CD4-positive T cell [6]) | Activity (CD4-positive T cell [8]) | Activity (PBL) | Activity (MDA-MB-231 [9]) | Activity (CD4-positive T cell [11]) | Activity (CD4-positive T cell [12]) | Activity (MDA-MB-231 [13]) | Activity (CD4-positive T cell [14])
Active |  |  |  |  |  |  | CCOc1cc(/C=C(\C#N)C(=O)NC2CCCCC2C)ccc1OCC(=O)O (stereo not given) | Toxic |  |  |  |  |  |  |  |  | 
70.2% | Active | Active | 25.7 µM | Active | 15.7% | inactive | COc1cc(CNc2nn[nH]n2)cc(Cl)c1OCc1ccc([N+](=O)[O-])cc1 |  | Dose-dependent effect | inactive | Active | Active | Dose-dependent effect | Active | Active | inactive | Active
Active |  |  |  |  |  |  | Brc1cc2c(cc1COc1ccc(-c3nn[nH]n3)cc1)OCO2 | Toxic |  |  |  |  |  |  |  |  | 
